Experimental data: ChEMBL document CHEMBL4011632, “Design, Synthesis, and Evaluation of Thiazolidine-2,4-dione Derivatives as a Novel Class of Glutaminase Inhibitors” (J Med Chem, 2017)
Blank lines part the entries; values can stand above or below the molecule they belong to. Calls of active or inactive are those of the source. No cut-off for these calls is given here.

How the values were obtained:
ASPC1 [1] = test: Anticlonogenic activity against human Aspc-1 cells at 2 uM after 21 days by crystal violet staining based assay relative to control; assay type: functional; settings: ASPC1, 504 h
How it was run: (§1)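 Anchorage-dependent colony formation: AsPC-1 cells seeded at 1000 cells/well in six-well plates and treated with compound. Colony formation is expressed as percent of vehicle treatment. Mean ± SD from at least three independent experiments, each in duplicate.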

[2] = target: T1, Glutaminase kidney isoform, mitochondrial (Homo sapiens, UniProt O94925); test: Inhibition of recombinant human MCF7 cells derived His-tagged GAC (L123 to S598 residues) expressed in Escherichia coli C41(DE3)pLysS using glutamine as substrate preincubated for 10 mins followed by substrate addition measured after 60 mins by glutamate dehydrogenase coupled enzyme assay
T1 sequence (O94925 whole entry): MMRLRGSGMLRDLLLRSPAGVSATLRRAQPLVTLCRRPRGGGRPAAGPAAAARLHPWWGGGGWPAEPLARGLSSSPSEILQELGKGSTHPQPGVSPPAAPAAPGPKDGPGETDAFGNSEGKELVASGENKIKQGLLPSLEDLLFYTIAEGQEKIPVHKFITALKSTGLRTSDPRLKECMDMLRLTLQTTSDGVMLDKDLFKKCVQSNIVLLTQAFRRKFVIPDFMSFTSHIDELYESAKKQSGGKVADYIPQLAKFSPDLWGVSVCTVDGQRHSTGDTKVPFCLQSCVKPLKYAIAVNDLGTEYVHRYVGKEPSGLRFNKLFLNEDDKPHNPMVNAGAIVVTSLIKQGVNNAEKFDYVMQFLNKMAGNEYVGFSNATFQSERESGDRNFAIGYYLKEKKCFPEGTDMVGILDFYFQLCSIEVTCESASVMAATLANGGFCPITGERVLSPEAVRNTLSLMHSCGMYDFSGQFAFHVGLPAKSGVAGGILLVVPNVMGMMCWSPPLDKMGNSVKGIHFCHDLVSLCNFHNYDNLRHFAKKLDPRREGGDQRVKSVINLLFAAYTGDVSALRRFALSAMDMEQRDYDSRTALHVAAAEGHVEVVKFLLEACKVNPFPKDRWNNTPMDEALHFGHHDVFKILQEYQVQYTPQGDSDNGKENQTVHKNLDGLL
How it was run: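 Human GAC cloned from MCF7 cDNA into pET28a(+) as a His-tagged construct. Expressed in E. coli C41(DE3)pLysS in Terrific Broth with kanamycin, induced with 1 mM IPTG for 6 h at 25 °C. Purified on Ni2+ resin with 500 mM imidazole elution and exchanged into 50 mM NaH2PO4, 50 mM Tris-HCl pH 8.0, 2 mM DTT, 50% glycerol. Activity measured by two-step glutaminase assay.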

[3] = Inhibition of recombinant human His-tagged KGA R387L mutant expressed in Escherichia coli BL21(DE3)pLysS using glutamine substrate preincubated for 10 mins followed by substrate addition measured after 60 mins
Homo sapiens [4] = species: Homo sapiens; test: Selectivity ratio of IC50 for recombinant human His-tagged KGA S384A mutant expressed in Escherichia coli BL21(DE3)pLysS to IC50 for human His-tagged KGA (L123 to L669 residues) expressed in Escherichia coli BL21(DE3)pLysS
Homo sapiens [5] = species: Homo sapiens; test: Selectivity ratio of IC50 for recombinant human His-tagged KGA R387A mutant expressed in Escherichia coli BL21(DE3)pLysS to IC50 for human His-tagged KGA (L123 to L669 residues) expressed in Escherichia coli BL21(DE3)pLysS
[6] = target: T2, Glutaminase liver isoform, mitochondrial (Homo sapiens) (UniProt Q9UI32); test: Inhibition of human GLS2 in GLS1 deficient human Aspc-1 cells assessed as decrease in cellular glutamate production at 3.13 to 100 uM after 4 hrs by amplex red glutamic acid assay
T2 sequence (whole entry): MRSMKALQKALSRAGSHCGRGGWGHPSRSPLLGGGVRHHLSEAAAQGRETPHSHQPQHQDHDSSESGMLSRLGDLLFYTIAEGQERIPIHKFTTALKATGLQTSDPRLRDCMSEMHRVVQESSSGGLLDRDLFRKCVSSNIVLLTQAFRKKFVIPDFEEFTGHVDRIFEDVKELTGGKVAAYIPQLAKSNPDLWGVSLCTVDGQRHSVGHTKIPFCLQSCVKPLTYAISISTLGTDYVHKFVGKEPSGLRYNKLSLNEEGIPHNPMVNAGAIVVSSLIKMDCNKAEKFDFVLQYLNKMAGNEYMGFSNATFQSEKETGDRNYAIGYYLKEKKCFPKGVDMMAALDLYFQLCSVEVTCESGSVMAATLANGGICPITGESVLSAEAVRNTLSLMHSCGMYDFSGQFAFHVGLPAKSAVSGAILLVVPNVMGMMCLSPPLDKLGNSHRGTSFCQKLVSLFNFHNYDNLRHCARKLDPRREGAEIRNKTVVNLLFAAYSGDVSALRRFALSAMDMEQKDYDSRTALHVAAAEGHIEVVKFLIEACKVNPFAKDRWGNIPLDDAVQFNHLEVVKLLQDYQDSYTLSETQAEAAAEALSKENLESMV
How it was run: (§2)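 GLS-knockout AsPC-1 cells made with GLS-KO ZFN mRNA, single-cell cloned, and grown in glutamine-free RPMI 1640 with 10% FBS. Cells seeded at 30 000/well and grown 24 h at 37 °C. Treated 4 h with 1% DMSO vehicle or 3.13−100 μM inhibitor, washed with PBS, and lysed in NP-40 buffer (4 °C, 20 min). Lysate glutamate measured by Amplex Red. Three independent experiments in duplicate.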

[7] = target: T2, Glutaminase liver isoform, mitochondrial (Homo sapiens); test: Inhibition of human GLS2 in GLS1 deficient human Aspc-1 cells assessed as decrease in cellular glutamate production after 4 hrs by amplex red glutamic acid assay; how it was run: as §2
Homo sapiens [8] = species: Homo sapiens; test: Selectivity index, ratio of IC50 for recombinant human His-tagged GAB (P56-V602 residues) expressed in Escherichia coli C41(DE3)pLysS to IC50 for recombinant human His-tagged KGA (L123 to L669 residues) expressed in Escherichia coli BL21(DE3)pLysS
[9] = target: T3, Glutaminase liver isoform, mitochondrial (Homo sapiens, UniProt Q9UI32); test: Inhibition of recombinant human His-tagged GAB (P56 to V602 residues) expressed in Escherichia coli C41(DE3)pLysS using glutamine as substrate preincubated for 10 mins followed by substrate addition measured after 60 mins by glutamate dehydrogenase coupled enzyme assay
T3 sequence (Q9UI32 whole entry): T2 sequence (whole entry)

ASPC1 [10] = test: Growth inhibition of human Aspc-1 cells after 72 hrs by MTS assay; assay type: functional, cell-based; settings: ASPC1, 72 h
How it was run: (§3)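 Growth inhibition by MTS viability read-out. Cells seeded in 96-well plates at 4000/well (AsPC-1) or 8500/well (MDA-MB-231). Mean ± SD from at least three independent experiments, each in duplicate.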

[11] = Inhibition of recombinant human His-tagged KGA K507A mutant expressed in Escherichia coli BL21(DE3)pLysS using glutamine substrate preincubated for 10 mins followed by substrate addition measured after 60 mins
Homo sapiens [12] = species: Homo sapiens; test: Selectivity ratio of IC50 for recombinant human His-tagged KGA R387L mutant expressed in Escherichia coli BL21(DE3)pLysS to IC50 for human His-tagged KGA (L123 to L669 residues) expressed in Escherichia coli BL21(DE3)pLysS
MDA-MB-231 = test: Growth inhibition of human MDA-MB-231 cells after 72 hrs by MTS assay; assay type: functional, cell-based; settings: MDA-MB-231, 72 h; how it was run: as §3
[13] = target: T1, Glutaminase kidney isoform, mitochondrial; test: Inhibition of recombinant human His-tagged KGA (L123 to L669 residues) expressed in Escherichia coli BL21(DE3)pLysS using glutamine substrate preincubated for 10 mins followed by substrate addition measured after 60 mins by glutamate dehydrogenase coupled enzyme assay
Homo sapiens [14] = species: Homo sapiens; test: Selectivity ratio of IC50 for recombinant human His-tagged KGA K507A mutant expressed in Escherichia coli BL21(DE3)pLysS to IC50 for human His-tagged KGA (L123 to L669 residues) expressed in Escherichia coli BL21(DE3)pLysS
ASPC1 [15] = test: Anticlonogenic activity against human Aspc-1 cells at 10 uM after 21 days by crystal violet staining based assay relative to control; assay type: functional; settings: ASPC1, 504 h; how it was run: as §1
[16] = Inhibition of recombinant human His-tagged KGA R387A mutant expressed in Escherichia coli BL21(DE3)pLysS using glutamine substrate preincubated for 10 mins followed by substrate addition measured after 60 mins
[17] = target: Glutaminase 1/2 (Homo sapiens) (UniProt O94925+Q9UI32); settings: 3.13 to 100 uM
[18] = Inhibition of recombinant human His-tagged KGA S384A mutant expressed in Escherichia coli BL21(DE3)pLysS using glutamine substrate preincubated for 10 mins followed by substrate addition measured after 60 mins
[19] = compound: Cc1cc(/C=C2\SC(=O)NC2=O)c(C)n1-c1ccc(-c2ccc(/C=C3\SC(=O)NC3=O)cc2)cc1; test: (§4) Mixed-type inhibition of recombinant human KGA (L123 to L669 residues) expressed in Escherichia coli BL21(DE3)pLysS assessed as Vmax for substrate at 0.2 uM using glutamine substrate preincubated for 10 mins followed by substrate addition measured after 60 mins by Linerweaver-Burk plot analysis (reference value: 26.2 +/- 0.2 nmol/min/ug)
How it was run: (§5)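 Kinetic analysis on human KGA: glutamine saturation profiles recorded at 0−0.4 μM inhibitor. Km and Vmax derived at each inhibitor concentration to assign the inhibition mode.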

[20] = compound: Cc1cc(/C=C2\SC(=O)NC2=O)c(C)n1-c1ccc(-c2ccc(/C=C3\SC(=O)NC3=O)cc2)cc1; test: as §4, with “Km” for “Vmax”, “0.05” for “0.2”, “25.5” for “26.2”, “0.6 mM)” for “0.2 nmol/min/ug)”; how it was run: as §5
[21] = compound: Cc1cc(/C=C2\SC(=O)NC2=O)c(C)n1-c1ccc(-c2ccc(/C=C3\SC(=O)NC3=O)cc2)cc1; test: as §4, with “at 0.05” for “at 0.2”; how it was run: as §5
[22] = compound: Cc1cc(/C=C2\SC(=O)NC2=O)c(C)n1-c1ccc(-c2ccc(/C=C3\SC(=O)NC3=O)cc2)cc1; test: as §4, with “at 0.1” for “at 0.2”; how it was run: as §5
[23] = compound: Cc1cc(/C=C2\SC(=O)NC2=O)c(C)n1-c1ccc(-c2ccc(/C=C3\SC(=O)NC3=O)cc2)cc1; test: as §4, with “Km” for “Vmax”, “0.1” for “0.2”, “25.5” for “26.2”, “0.6 mM)” for “0.2 nmol/min/ug)”; how it was run: as §5
[24] = compound: Cc1cc(/C=C2\SC(=O)NC2=O)c(C)n1-c1ccc(-c2ccc(/C=C3\SC(=O)NC3=O)cc2)cc1; test: as §4, with “at 0.4” for “at 0.2”; how it was run: as §5

IC50 [2]: 151 nM
IC50 [3]: 603 nM
Ratio IC50 (Homo sapiens [4]): 1.7
Ratio IC50 (Homo sapiens [5]): 197
inhibition [6]: Active
inhibition [7]: Dose-dependent effect
Ratio IC50 (Homo sapiens [8]): 5.8
IC50 [9]: 261 nM
IC50 (ASPC1 [10]): 10000 nM
IC50 [11]: 187 nM
Ratio IC50 (Homo sapiens [12]): 13.4
IC50 (MDA-MB-231): 13400 nM
IC50 [13]: 45 nM
Ratio IC50 (Homo sapiens [14]): 4.2
IC50 [16]: 8880 nM
inhibition [17]: Active
IC50 [18]: 78 nM
Molecule: O=C1NC(=O)/C(=C/c2ccc(-c3ccc(-n4c(-c5ccccc5)cc(/C=C5\SC(=O)NC5=O)c4-c4ccccc4)cc3)cc2)S1
inhibition at 2 µM (ASPC1 [1]): 79%
inhibition at 10 µM (ASPC1 [15]): 94%

B1: Glutaminase kidney isoform, mitochondrial (Homo sapiens), O94925 (protein)
chain: T1 sequence (O94925 whole entry)
Vmax [19]: 22.9 nmol/min/µg
Km [20]: 50.9 mM
Vmax [21]: 26.3 nmol/min/µg
Vmax [22]: 26.2 nmol/min/µg
Km [23]: 69.7 mM
Vmax [24]: 15 nmol/min/µg
